Data set [1] can be described thus: in vitro anticoagulant potency (2x APTT) against Human plasma. Format: functional.
Another data set deals with Prothrombin (Homo sapiens, UniProt P00734). Description: Inhibitory activity against thrombin (IIa) was determined.
For a further data set, the target named is Serine protease 1 (Homo sapiens, UniProt P07477). In words: Inhibitory activity against trypsin was determined.
Data set [2] in a line: Area under curve(AUC) value of the compound in dogs at 0.5 mg/kg dose upon oral administration. Format: ADME, organism-based. Also noted: dose 0.5 mg/kg, route oral. The conditions noted are these: dog, in vivo. In a few lines:
(§1)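 Oral dosing at 0.5 mg/kg in dogs (n = 4) with plasma levels followed over time. Reported as Cmax (μM), tmax (min), terminal t1/2 (min) and AUC (μM·h), each given as mean ± spread. The same dogs later received an iv crossover dose at 0.5 mg/kg to estimate oral bioavailability.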

Data set [3] can be described thus: Maximum plasma concentration in dogs at 0.5 mg/kg dose upon oral administration. It counts as ADME, organism-based, Canis lupus familiaris. Also noted: dose 0.5 mg/kg, route oral. The conditions noted are these: dog. In a few lines:
as §1

The nature of data set [4]: Final plasma concentration after intravenous infusion. It counts as ADME, cell-free. As to conditions: read-out: Final plasma concentration.
Data set [5] can be described thus: Final plasma concentration after intravenous infusion at 5 ug/kg/min dose. It counts as ADME, cell-free. As to conditions: 0.005 mg/kg, read-out: Final plasma concentration.
Data set [6] can be described thus: time required for maximum concentration in dogs at 0.5 mg/kg dose upon oral administration. Format: ADME, organism-based, Canis lupus familiaris. Also noted: dose 0.5 mg/kg, route oral. The conditions noted are these: dog, in vivo. In a few lines: as §1
Data set [7] in a line: Half-life in dogs at 0.5 mg/kg dose upon oral administration. It counts as ADME, organism-based, Canis lupus familiaris. Also noted: dose 0.5 mg/kg, route oral. As to conditions: dog, in vivo. In a few lines: as §1
In data set [8] the test system is Rattus norvegicus. In words: In vivo antithrombotic activity was measured after intravenous infusion (at 10 ug/kg/min) in rat FeCl3 arterial thrombosis model; 0/6. It counts as functional.
Data set [9] has as its system Rattus norvegicus. In words: In vivo antithrombotic activity was measured after intravenous infusion (at 5 ug/kg/min) in rat FeCl3 arterial thrombosis model; 4/6. Format: functional.
Data set [10] in a line: in vitro anticoagulant potency (2x APTT) against rat plasma. Format: functional.
Data set [11] relates to Rattus norvegicus. In words: In vivo antithrombotic activity was measured after intravenous infusion (at 10 ug/kg/min) in rat FeCl3 arterial thrombosis model; 3/6. Format: functional.
A short description of data set [12]: Area under curve(AUC) value of the compound. It counts as ADME.
Data set [13] in a line: Maximum plasma concentration in dogs at 1 mg/kg dose upon oral administration. It counts as ADME, organism-based, Canis lupus familiaris. Also noted: dose 1 mg/kg, route oral. The conditions noted are these: dog. In a few lines:
(§2)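 Dogs dosed orally at 1 mg/kg, n = 2 per compound. Plasma drug levels were followed over time to give Cmax (μM), tmax (min), elimination t1/2 (min) and AUC (μM·h).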

A short description of data set [14]: time required for maximum concentration in dogs at 1 mg/kg dose upon oral administration. It counts as ADME, organism-based, Canis lupus familiaris. The conditions noted are these: dog, in vivo. Also noted: dose 1 mg/kg, route oral. In a few lines: as §2
Data set [15] in a line: Half-life in dogs at 1 mg/kg dose upon oral administration. Format: ADME, organism-based, Canis lupus familiaris. Also noted: dose 1 mg/kg, route oral. As to conditions: dog, in vivo. In short, it runs like this:
as §2

Data set [16] relates to Rattus norvegicus. In words: In vivo antithrombotic activity was measured after intravenous infusion (at 10 ug/kg/min) in rat FeCl3 arterial thrombosis model; 0/9. It counts as functional.
Data set [17] has as its system Rattus norvegicus. Description: In vivo antithrombotic activity was measured after intravenous infusion (at 5 ug/kg/min) in rat FeCl3 arterial thrombosis model;1/6. It counts as functional.
Data set [18] in a line: Area under curve(AUC) value of the compound in dogs at 1 mg/kg dose upon oral administration. It counts as ADME, organism-based, Canis lupus familiaris. Also noted: dose 1 mg/kg, route oral. The conditions noted are these: dog, in vivo. In short, it runs like this: as §2

This is an account of results in ChEMBL document CHEMBL1131169, “Efficacious, orally bioavailable thrombin inhibitors based on 3-aminopyridinone or 3-aminopyrazinone acetamide peptidomimetic templates” (J Med Chem, 1998).

Sequence of Serine protease 1 (P07477 whole entry): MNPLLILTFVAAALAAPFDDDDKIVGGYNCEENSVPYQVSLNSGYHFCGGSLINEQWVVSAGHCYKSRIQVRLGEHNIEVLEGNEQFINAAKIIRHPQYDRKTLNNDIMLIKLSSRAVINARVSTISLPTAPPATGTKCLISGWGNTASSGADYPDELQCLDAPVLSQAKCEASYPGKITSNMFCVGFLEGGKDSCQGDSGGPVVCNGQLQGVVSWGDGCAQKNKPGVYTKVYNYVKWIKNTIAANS

Usually Ki stands for the dissociation constant of the complex between target and ligand, obtained from inhibition or displacement. Read a high Ki as a looser hold on the target. As to `Cc1cnc(NCCc2ccccc2)c(=O)n1CC(=O)NCc1ccc(N)nc1`, the “2x APTT” value in data set [1] came to 2100 nM. The values for the Ki at Prothrombin and at Serine protease 1 were 8.3 nM and 1200 nM, respectively.
The corresponding values for `Cc1nc(N)ccc1CNC(=O)Cn1c(C)c(Cl)nc(NCCc2ccccc2)c1=O` are 5470 nM, 7 nM and 2100 nM.
In the case of `Cc1nc(N)ccc1CNC(=O)Cn1c(C)cnc(NC(C)(C)Cc2ccccc2)c1=O`, the Ki on Prothrombin turned out to be 24 nM; at Serine protease 1 it was 2600 nM.
The AUC is concentration integrated over time. Low values mean less exposure, high ones more exposure. The term Cmax denotes the highest concentration seen after dosing. As usually defined, the Tmax is the time from dosing to the highest level. By half-life is commonly meant the time in which the quantity being followed falls by half. Higher therefore signals slow decline. As for `Cc1nc(N)ccc1CNC(=O)Cn1c(C)cnc(NCCc2ccccc2)c1=O` [L-375378], the AUC in data set [2] was found to be 11.2 µM·h. The same molecule came in with a Cmax in data set [3] of 1960 nM. Moreover, the concentration in [4] came to 445 nM; in data set [5] it was 238 nM. In addition, the Tmax in data set [6] was 0.875 h. Also, the half-life in data set [7] worked out at 3.85 h. In addition, the “2x APTT” value in [1] stood at 410 nM; in [10] it was 380 nM. For the same molecule, the Occlusions was found to be 0 with Rattus norvegicus [8] and 4 in the data set with Rattus norvegicus [9]. Also, the values for the inhibitory constant (Ki) on Prothrombin and at Serine protease 1 were 0.8 nM and 1800 nM, respectively.
For the molecule `Cc1nc(N)ccc1CNC(=O)Cn1c(C)cnc(N[C@@H](C)Cc2ccccc2)c1=O`, the Ki was 22 nM on Prothrombin and 4800 nM at Serine protease 1.
In the case of `Cc1cc(N)nc(C)c1CNC(=O)Cn1c(C)cnc(NCCc2ccccc2)c1=O`, the concentration in data set [4] worked out at 224 nM. For the same molecule, the “2x APTT” value in [1] was determined as 420 nM. The same molecule came in with an Occlusions in the data set with Rattus norvegicus [11] of 3. Further, the values for the Ki at Prothrombin and on Serine protease 1 were 0.35 nM and 1000 nM, respectively.
`Cc1nc(N)ccc1CNC(=O)Cn1c(C)ccc(NS(=O)(=O)Cc2ccccc2)c1=O` [L-374087] returned an area under the curve (AUC) in data set [12] of 4.42 µM·h. The molecule also had a Cmax in [13] of 990 nM. Further, the concentration stood at 586 nM in data set [4] and 221 nM in data set [5]. The Tmax in data set [14] was 1.25 h. The half-life in data set [15] amounted to 2.57 h. For the same molecule, the “2x APTT” value in data set [1] was 210 nM; in data set [10], 250 nM. Further, the Occlusions was 0 in the data set with Rattus norvegicus [16] and 1 in the data set on Rattus norvegicus [17]. In addition, the Ki turned out to be 0.5 nM at Prothrombin and 3200 nM on Serine protease 1.
For the molecule `Cc1nc(N)ccc1CNC(=O)Cn1c(C)cnc(N[C@H](C)Cc2ccccc2)c1=O`, the AUC in [18] is 1.85 µM·h. In [13], this molecule yielded a Cmax of 600 nM. Also, the concentration in data set [4] came to 554 nM. Besides, the Tmax in data set [14] is 0.417 h. In data set [15], the half-life turned out to be 2.13 h. In addition, in data set [1], the “2x APTT” value was 350 nM. Moreover, in the data set with Rattus norvegicus [8], the Occlusions was 0. Further, the Ki at Prothrombin turned out to be 0.52 nM; at Serine protease 1, 1500 nM.
